Ratio, Activity and inhibition data for 53 compounds are collected here from ChEMBL document CHEMBL1629474, “Massive screening yields novel and selective Trypanosoma cruzi triosephosphate isomerase dimer-interface-irreversible inhibitors with anti-trypanosomal activity” (Eur J Med Chem, 2010).

Activity calls are given as the source filed them. The rule behind the calls is not given here. Some results are limits rather than exact numbers.

Assay [1] is described as follows: Selectivity for Trypanosoma cruzi triosephosphate isomerase over human triosephosphate isomerase.
The next assay deals with Trypanosoma cruzi. The experiment in a line: Antiparasitic activity against Trypanosoma cruzi T2 epimastigotes assessed as growth inhibition at 25 uM after 5 days. Type of assay: functional. In a few lines:
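Late-log epimastigotes were grown axenically at 28 °C in BHI-tryptose with 5% fetal calf serum and seeded at 2×10^6/mL in medium containing compound (DMSO stock; final DMSO ≤1%, 1% DMSO control). Growth was read as A590 at day 0 and day 5. Inhibition = {1 − [(Ap − A0p)/(Ac − A0c)]} × 100. Means of two experiments.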

Assay [2] concerns the target Triosephosphate isomerase, glycosomal (Trypanosoma cruzi) (UniProt P52270). The experiment in a line: Inhibition of Trypanosoma cruzi triosephosphate isomerase at 400 uM after 2 hrs. The gist of the method: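 Recombinant E. coli-expressed enzyme, dialyzed into 100 mM triethanolamine/10 mM EDTA pH 7.4, was incubated with compound (DMSO stock) in 100 mM triethanolamine, 10 mM EDTA, pH 7.4, 10% DMSO at 36 °C for 2 h. An aliquot was then assayed for activity (glyceraldehyde 3-phosphate to dihydroxyacetone phosphate, α-glycerol phosphate dehydrogenase-coupled) with 5 ng enzyme. Irreversible inhibition was scored as loss of activity; means of two experiments.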

Sequence of Triosephosphate isomerase, glycosomal (Trypanosoma cruzi) (P52270 whole entry): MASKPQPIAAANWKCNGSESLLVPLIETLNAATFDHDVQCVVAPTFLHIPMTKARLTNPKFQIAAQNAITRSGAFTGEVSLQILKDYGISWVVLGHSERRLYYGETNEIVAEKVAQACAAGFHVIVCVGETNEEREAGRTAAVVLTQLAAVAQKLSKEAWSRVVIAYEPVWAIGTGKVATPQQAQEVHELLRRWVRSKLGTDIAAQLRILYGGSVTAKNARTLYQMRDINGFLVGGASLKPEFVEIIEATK

With `CC(=O)NCc1ccccc1`, in assay [1], the Ratio was greater than 4. Moreover, the outcome in the assay on Trypanosoma cruzi was Active. For the same compound, the inhibition in assay [2] came out at 32%.
In the case of `O=C(c1ccc2no[n+]([O-])c2c1)N1CCOCC1`, the Ratio in assay [1] was greater than 4. In addition, in the assay on Trypanosoma cruzi, the result was Active. The inhibition in assay [2] worked out at 7%.
`O=C(Oc1ccccc1)N1CCOCC1`: in assay [1], the Ratio was greater than 4. Moreover, in the assay on Trypanosoma cruzi, the outcome was Active. Further, the inhibition in assay [2] amounted to 26%.
The corresponding values for `COc1ccc(C=O)cc1-c1cc(C=O)ccc1O` are greater than 4, “Active” and 32%.
On to `C=C(C)CNC(=O)N/N=C/c1ccc([N+](=O)[O-])o1`, for which the Ratio in assay [1] was greater than 4. The outcome in the assay with Trypanosoma cruzi was Active. This compound also gave an inhibition in assay [2] of 6%.
The corresponding values for `COC(=O)N/N=C/c1ccc2no[n+]([O-])c2c1` are greater than 4, “Active” and 3%.
The like results for `COCCNC(=O)/C=C/c1ccc([N+](=O)[O-])o1` were, in that order, greater than 4, “Active” and 0%.
Take `O=S(=O)(NCCc1ccccc1)NCCc1ccccc1`: the Ratio in assay [1] was greater than 4. For the same compound, in the assay on Trypanosoma cruzi, the result was Active. This compound registered an inhibition in assay [2] of 0%.
With `O=[N+]([O-])c1ccc2c(c1)[n+]([O-])c1n2CCC1`, the Ratio in assay [1] is greater than 4. Further, the outcome in the assay on Trypanosoma cruzi was Active. The compound further displayed an inhibition in assay [2] of 35%.
Consider `[O-][n+]1onc(-c2ccccc2)c1CCl`, for which the Ratio in assay [1] was greater than 4. In the assay on Trypanosoma cruzi, the result was Active. The inhibition in assay [2] was found to be 65%.
The corresponding values for `CCNC(=S)N/N=C/C=C/c1ccc([N+](=O)[O-])o1` are greater than 4, “Active” and 21%.
For the compound `CC1[N+]([O-])=c2ccc(Cc3ccccc3)cc2=[N+]1[O-]` (stereo not given), in assay [1], the Ratio is greater than 4. Moreover, the result in the assay on Trypanosoma cruzi was Active. For the same compound, the inhibition in assay [2] stood at 25%.
As for `Cc1ccc2c(c1)[n+]([O-])c(C)n2O`, the Ratio in assay [1] is greater than 4. In addition, the outcome in the assay on Trypanosoma cruzi was Active. The compound further had an inhibition in assay [2] of 6%.
The corresponding values for `COCCNC(=O)N/N=C/C=C/c1ccc([N+](=O)[O-])o1` are greater than 4, “Active” and 0%.
Take `[O-][n+]1onc2ccc(/C=C/[S+]([O-])c3ccccc3)cc21` (stereo not given): the Ratio in assay [1] was greater than 4. Further, the outcome with Trypanosoma cruzi was Active. For the same compound, the inhibition in assay [2] amounted to 28%.
For the compound `Cc1c(C(=O)Nc2ccccc2)[n+]([O-])c2cc(CNC/C=C/c3ccccc3)ccc2[n+]1[O-]`, the Ratio in assay [1] is greater than 4. Moreover, the result with Trypanosoma cruzi was Active. In assay [2], this compound showed an inhibition of 23%.
Take `O=C1CC(=O)N(CCc2ccccc2)S(=O)(=O)N1CCc1ccccc1`: the Ratio in assay [1] is greater than 4. Also, the result in the assay with Trypanosoma cruzi was Active. In assay [2], this compound came in with an inhibition of 0%.
The corresponding values for `[O-][n+]1onc(-c2ccccc2)c1CN1CCN(c2ncccn2)CC1` are greater than 4, “Active” and 8%.
Consider `[O-][n+]1onc2ccc(/C=C\c3ccc(Cl)cc3)cc21`, for which the Ratio in assay [1] is greater than 4. In addition, the outcome with Trypanosoma cruzi was Active. In assay [2], this compound registered an inhibition of 5%.
The corresponding values for `CCCCCCN/N=C/c1no[n+]([O-])c1C` are greater than 4, “Active” and 55%.
Turning to `Cc1nnc[n+]([O-])c1/C=C/c1ccc([N+](=O)[O-])o1`, the Ratio in assay [1] is greater than 4. Besides, the result with Trypanosoma cruzi was Active. This compound also yielded an inhibition in assay [2] of 38%.
For the compound `O=[N+]([O-])c1ccccc1/C=N/N1CCOCC1`, the Ratio in assay [1] is greater than 4. The result with Trypanosoma cruzi was Active. Besides, the inhibition in assay [2] was 28%.
The corresponding values for `COC(=O)/C=C/c1ccc2no[n+]([O-])c2c1` are greater than 4, “Active” and 8%.
In the case of `O=Cc1c(-c2ccccc2)no[n+]1[O-]`, the Ratio in assay [1] is greater than 4. For the same compound, the outcome with Trypanosoma cruzi was Active. Also, the inhibition in assay [2] was determined as 53%.
The like results for `COC(=O)N/N=C/c1ccc([N+](=O)[O-])o1` were, in that order, greater than 4, “Active” and 0%.
For `CCCCCCCCOC(=O)N/N=C/C=C/c1ccc([N+](=O)[O-])o1`, the Ratio in assay [1] was greater than 4. In the assay on Trypanosoma cruzi, the result was Active. The compound also showed an inhibition in assay [2] of 0%.
Consider `CCOC(=O)c1c(-c2ccccc2)[n+]([O-])c2ccc(CN3CCN(C/C=C/c4ccccc4)CC3)cc2[n+]1[O-]`, for which the Ratio in assay [1] is greater than 4. Also, the result in the assay on Trypanosoma cruzi was Active. Further, in assay [2], the inhibition worked out at 12%.
Take `C=CCNC(=S)N/N=C/c1ccc([N+](=O)[O-])s1`: the Ratio in assay [1] is greater than 4. The outcome in the assay on Trypanosoma cruzi was Active. The same compound returned an inhibition in assay [2] of 58%.
As for `[O-][N+]1=c2ccccc2=[N+]([O-])C12CCCC2`, the Ratio in assay [1] was greater than 4. The outcome with Trypanosoma cruzi was Active. For the same compound, in assay [2], the inhibition was 12%.
The corresponding values for `CC1(C)[N+]([O-])=c2ccc(COc3ccc(C=O)cc3)cc2=[N+]1[O-]` are greater than 4, “Active” and 26%.
The corresponding values for `O=C(/C=C/c1ccc([N+](=O)[O-])o1)NC12CC3CC(CC(C3)C1)C2` are greater than 4, “Active” and 16%.
The like results for `CC(=O)CC(=O)Nc1ccccc1` were, in that order, greater than 4, “Active” and 17%.
`O=[N+]([O-])c1ccc2c(c1)c(OCc1ccccc1)nn2CCCCCN1CCCCC1`: the Ratio in assay [1] was greater than 4. In the assay with Trypanosoma cruzi, the outcome was Active. The compound also gave an inhibition in assay [2] of 0%.
The like results for `[O-][n+]1onc2ccc(C=Cc3ccccc3F)cc21` were, in that order, greater than 4, “Active” and 9%.
For the compound `O=c1c2cc([N+](=O)[O-])ccc2n2n1CCCCC2`, in assay [1], the Ratio was greater than 4. The outcome with Trypanosoma cruzi was Active. For the same compound, in assay [2], the inhibition was found to be 4%.
The corresponding values for `O=C(O)c1ccc(/C=C\c2ccc3no[n+]([O-])c3c2)cc1` are greater than 4, “Active” and 6%.
Consider `CCCCCCNC(=O)N/N=C/c1ccc([N+](=O)[O-])s1`, for which, in assay [1], the Ratio was greater than 4. Besides, the outcome in the assay with Trypanosoma cruzi was Active. For the same compound, the inhibition in assay [2] came out at 14%.
On to `CNC(=S)N/N=C/c1ccc([N+](=O)[O-])o1`, for which, in assay [1], the Ratio is greater than 4. Moreover, the outcome in the assay with Trypanosoma cruzi was Active. In addition, the inhibition in assay [2] was 22%.
For the compound `[O-][n+]1onc2ccc(/C=N/O)cc21`, the Ratio in assay [1] was greater than 4. For the same compound, the outcome in the assay on Trypanosoma cruzi was Active. In assay [2], this compound returned an inhibition of 27%.
`NC1=NS(=O)(=O)N=C(N)C1`: the Ratio in assay [1] was greater than 4. In the assay with Trypanosoma cruzi, the result was Active. Further, the inhibition in assay [2] was 0%.
The corresponding values for `CC1(C)[N+]([O-])=c2ccc(C3OCCO3)cc2=[N+]1[O-]` are greater than 4, “Active” and 36%.
The like results for `CCCCCCNC(=O)N/N=C/c1c(-c2ccccc2)no[n+]1[O-]` were, in that order, greater than 4, “Active” and 4%.
As for `CCOC(=O)/C=C/c1ccc([N+](=O)[O-])o1`, the Ratio in assay [1] is greater than 4. Further, in the assay with Trypanosoma cruzi, the outcome was Active. The compound also displayed an inhibition in assay [2] of 3%.
The like results for `Cc1ccc(-n2cc(C)[n+]([O-])c2)cc1` were, in that order, greater than 4, “Active” and 13%.
The like results for `Cc1nncnc1CC(c1ccc([N+](=O)[O-])cc1)[N+]1([O-])CCOCC1` (stereo not given) were, in that order, greater than 4, “Active” and 38%.
The like results for `Cc1nnc[n+]([O-])c1/C=C/c1ccc2c(c1)OCO2` were, in that order, greater than 4, “Active” and 40%.
Regarding `Cc1c(CNc2cccc3ccccc23)no[n+]1[O-]`, the Ratio in assay [1] is greater than 4. Further, the outcome in the assay with Trypanosoma cruzi was Active. In addition, in assay [2], the inhibition was found to be 41%.
The like results for `CCOC(=O)c1nsc(-c2cc(C(C)(C)C)c(O)c(C(C)(C)C)c2)n1` were, in that order, greater than 4, “Active” and 65%.
The like results for `Cc1c(C)[n+]([O-])c2cc(C=O)ccc2[n+]1[O-]` were, in that order, greater than 4, “Active” and 11%.
The compound `[O-][n+]1onc(-c2ccccc2)c1CO` returned an inhibition in assay [2] of 23%.
Turning to `Cn1c2ccc(Cl)cc2c(-c2ccccc2)[n+]1[O-]`, the Ratio in assay [1] is greater than 4. Further, in the assay on Trypanosoma cruzi, the outcome was Active. Also, the inhibition in assay [2] is 16%.
The like results for `CC1(C)[N+]([O-])=c2ccc(CN3CCN(C/C=C/c4ccccc4)CC3)cc2=[N+]1[O-]` were, in that order, greater than 4, “Active” and 31%.
`CC(=O)Oc1c(C)c(C)c2c(c1C)CCC(C)(C(=O)NCCO[N+](=O)[O-])O2` (stereo not given): in assay [2], the inhibition was determined as 7%.

By inhibition is commonly meant the percentage by which the read-out fell short of the control.
